Compound activity as filed in PubChem.
PDI turbidity – PDI (human) enzyme inhibition; P07237; PDI insulin aggregation turbidity, A650, 90 min; inhibition, % at 10 µM; 0.052% of 350,000 active;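 active = mean inhibition across replicates of 30% or more, whatever share of single replicates reach that level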
Tb MetRS inh – Trypanosoma brucei MetRS inhibition; 0.4% of 360,000 active; inhibition, % at 11.9 µM; purified T. brucei MetRS, ATP depletion, Kinase-Glo luminescence;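 active = inhibition above a per-plate cutoff of the control wells' mean inhibition plus 3 SD, cut at about 5.5% in these data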;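 also: 0% = DMSO wells median and 100% = median of wells with control inhibitor compound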
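Material – parasite MetRS enzyme · Medium – HEPES-MgCl2-KCl buffer plus DTT, spermine, BSA, pyrophosphatase · Reagent – ATP, methionine and E. coli bulk tRNA substrates · Times – 15 min enzyme-compound preincubation, 2 h reaction, 10 min detection, 25 °C · Measured by – luminescence of leftover ATP · Evaluation – percent inhibition relative to median high and low control wells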
ERp5 inh – inhibitors of human ERp5 | Q15084 | ERp5 insulin aggregation, absorbance 650 nm, 90 min | inhibition, % at 9.99 µM | 0.05% of 350,000 active;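 active = mean replicate inhibition above about 25%, with every replicate also reaching it, limit read from the data, passing the limit was not always enough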
Target sequence (Q15084 whole entry, looked up): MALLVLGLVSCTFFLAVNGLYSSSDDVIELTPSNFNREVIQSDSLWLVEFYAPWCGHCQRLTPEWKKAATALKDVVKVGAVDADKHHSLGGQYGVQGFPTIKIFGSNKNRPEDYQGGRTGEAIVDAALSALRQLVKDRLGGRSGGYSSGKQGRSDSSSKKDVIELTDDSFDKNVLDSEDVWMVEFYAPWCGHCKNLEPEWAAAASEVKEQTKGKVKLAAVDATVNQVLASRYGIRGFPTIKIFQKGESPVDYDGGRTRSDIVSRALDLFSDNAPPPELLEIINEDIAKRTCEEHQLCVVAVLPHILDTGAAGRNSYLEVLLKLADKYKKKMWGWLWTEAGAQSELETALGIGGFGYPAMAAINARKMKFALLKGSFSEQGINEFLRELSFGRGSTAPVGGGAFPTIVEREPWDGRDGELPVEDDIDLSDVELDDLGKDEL
* marks the source's active call; other numbers are inactive results; . = no result shown; ! = not confirmed by another sample. In the library only some 0.4% were active in any assay of this set; here they are far more common.

SMILES	PDI turbidity	Tb MetRS inh	ERp5 inh
Cc1cc(Cl)ccc1OCc1n[nH]c(=S)n1C1CCCCC1	32.2*	0.0	.
COc1ccccc1N1CCN(C(=O)C(=O)N/N=C/c2cccc(O)c2)CC1	36.1*	-0.2	.
C[C@H]1CN([C@@H](C)CO)C(=O)c2cccc(NC(=O)c3ccncc3)c2O[C@H]1CN(C)C(=O)Nc1ccc(C(F)(F)F)cc1	.	.	1.8
Cc1ccccc1NC(=O)CSc1nc(N)c(C#N)c(-c2cccs2)c1C#N	-10.5	8.1*	.
CO[C@@H]1CN(C)C(=O)c2cc(NS(C)(=O)=O)ccc2OC[C@H](C)N(Cc2cocn2)C[C@H]1C	.	.	6.3
Cc1c(CCC(=O)N[C@@H](CC(C)C)C(=O)O)c(=O)oc2cc3oc4c(c3cc12)CCCC4	37.6*	-2.1	-0.9
CN(C)CC1CC/C(=C\c2ccc(O)cc2)C1=O (configuration not stated)	86.6*	-0.4	-1.3
C[C@@H]1CCCCO[C@@H](CN(C)C(=O)CCC(F)(F)F)[C@H](C)CN([C@@H](C)CO)C(=O)c2cc(NS(=O)(=O)c3ccc(Cl)cc3)ccc2O1	.	.	63.9*
CCCC(=O)Nc1ccc2c(c1)C(=O)N(C)C[C@H](OC)[C@H](C)CN(Cc1ccccc1)[C@H](C)CO2	.	.	3.8
CN1CCN(C(=O)C[C@@H]2CC[C@@H]3[C@H](COc4ccc(NC(=O)C5CCCCC5)cc4C(=O)N3C)O2)CC1	.	.	-1.5
CCCC#Cc1cnc2c(c1)C(=O)N([C@@H](C)CO)C[C@H](C)[C@@H](CN(C)C(=O)NC1CCCC1)O2	.	.	-3.8
O=C(C[C@@H]1C[C@H]2c3cc(NS(=O)(=O)c4ccc(F)cc4)ccc3O[C@H]2[C@H](CO)O1)NC1CCCCC1	.	.	-4.0
S=C(NCCSCc1c(Cl)cccc1Cl)Nc1ccccc1	-1.5	-0.5	.
C[C@@H](CN1C2=NC[C@H](Cc3ccccc3)N2C[C@H]1Cc1ccc(O)cc1)NC(=O)CCC1CCCCC1	13.8	0.1	4.2
O=C(CSc1nc2nn(-c3ccccc3)c(=O)c-2c2n1CCCCC2)c1ccc(O)c(O)c1	53.1*	0.1	.
C[C@@H]1CN([C@@H](C)CO)C(=O)c2cc(-c3ccncc3)cnc2O[C@H]1CN(C)C(=O)C1CCCCC1	.	.	10.7
COc1ccc(CN(C)C[C@@H]2Oc3ccc(NC(=O)Cn4cnnn4)cc3C(=O)N([C@H](C)CO)C[C@H]2C)cc1	.	.	-8.0
Cc1ccc(C(=O)NCCN2C3=NC[C@H](Cc4ccc(O)cc4)N3C[C@H]2Cc2ccc(O)cc2)cc1Br	39.7*	-0.1	0.8
C[C@@H]1CN([C@H](C)CO)C(=O)c2cc(-c3cccc(C#N)c3)cnc2O[C@@H]1CN(C)Cc1cncnc1	.	.	3.3
O=C(Nc1ccccc1)Nc1cc(Cl)cc(Cl)c1	-1.4	5.0	.
CCOc1cccc(-c2c(C(=O)N/N=C/c3ccco3)nnn2-c2nonc2N)c1	3.2	0.1	.
Cc1noc(C)c1NC(=O)Nc1ccc2c(c1)C(=O)N([C@H](C)CO)C[C@@H](C)[C@H](CN(C)S(=O)(=O)c1cn(C)cn1)OCCCC[C@@H](C)O2	.	.	-4.2
Nc1nnc(CC(=O)N/N=C/c2ccc(-c3cccc(C(=O)O)c3)o2)s1	-0.3	0.2	-12.0
N#CCCn1c(SCC(=O)c2c[nH]c3ccccc23)nc2ccccc21	10.5	5.8*	.
CCCNC(=O)C[C@H]1CC[C@@H]2[C@H](COc3ccc(NC(=O)c4cc(C)on4)cc3C(=O)N2C)O1	.	.	-5.6
SMILES	PDI turbidity	Tb MetRS inh	ERp5 inh
O=C(Cc1ccc(NC(=O)C2CCCN(C(=O)C3CC3)C2)cc1)Nc1cccc(C(=O)N2CCCCC2)c1 (configuration not stated)	-2.6	0.9	32.1*
CS(=O)(=O)c1ccc(C(=O)OCc2nnc(-c3ccc(Cl)cc3)o2)cc1[N+](=O)[O-]	89.5*	-0.7	.
CO[C@@H]1CN(C)C(=O)c2ccc(NC(=O)CC(F)(F)F)cc2OC[C@H](C)N(C(=O)C2CC2)C[C@H]1C	.	.	-2.7
O=C(N[C@H]1CC[C@@H](CCNS(=O)(=O)c2ccc(F)cc2)O[C@H]1CO)c1cnccn1	.	.	1.8
C[C@H](O)[C@@H]1C(=O)N2CCc3c([nH]c4c(-c5ccccc5)cccc34)[C@@H]2C[C@@H]1N(C)C(=O)c1cc(Cl)cc(Cl)c1	.	.	6.2
c1ccc2[nH]c(CN3CCOCC3)nc2c1	2.8	-1.1	.
Cc1ccc(S(=O)(=O)N(C)C)cc1NC(=O)COC(=O)C1CC1	5.3	-0.1	4.8
O=S(=O)(c1ccccc1)N1N=C(c2ccc(O)cc2)CC1c1ccco1 (configuration not stated)	38.2*	0.2	11.3
CN(C)C(=O)[C@H]1[C@H](CO)[C@H]2Cn3c(ccc(-c4ccc(F)cc4)c3=O)[C@@H]1N2CCc1ccccc1	.	.	8.4
O=C(Nc1ccc(F)cc1)N1CC(=O)N2[C@@H](CO)[C@@H](c3ccc(Br)cc3)[C@@H]2C1	.	.	0.0
O=C(C[C@@H]1C[C@H]2c3cc(NC(=O)Nc4ccccc4F)ccc3O[C@H]2[C@H](CO)O1)NCC(F)(F)F	-4.7	0.3	84.1*!
CCC(=O)N[C@@H]1C=C[C@H](CC(=O)NCCN2CCCCC2)O[C@@H]1CO	.	.	0.7
C[C@H]1CN([C@@H](C)CO)C(=O)c2cccc(NC(=O)c3cnccn3)c2O[C@@H]1CN(C)C(=O)Nc1ccc(C(F)(F)F)cc1	.	.	10.2
Cc1ncc(CN2CCCC(C(=O)Nc3ccc(-c4cscn4)cc3)C2)cn1 (configuration not stated)	1.2	-0.6	-0.8
C[C@@H]1CCCCO[C@@H](CN(C)Cc2ccc(C(=O)Nc3ccccc3N)cc2)[C@@H](C)CN([C@H](C)CO)C(=O)c2cc(NS(=O)(=O)c3cccs3)ccc2O1	.	.	70.1*
Cc1noc(C)c1S(=O)(=O)Nc1cccc2c1O[C@H](CN(C)C(=O)Nc1ccc(C(F)(F)F)cc1)[C@H](C)CN([C@@H](C)CO)C2=O	.	.	62.8*
COc1ccc(/C=C2\SC(N3CCCCC3)=NC2=O)cc1	0.9	-0.1	7.0
Oc1cc(O)c2c(c1)O[C@H](c1ccc(O)c(O)c1)[C@@H](O)C2	-1.6	-0.8	-1.2
Cc1n[nH]c(=O)c2c(NC(=O)CSc3nnnn3-c3ccc(O)cc3)oc(C)c12	42.6*	0.1	-9.9
O=C1CCC(=O)N1c1nc2nc(-c3ccccc3)cc(-c3ccccc3)n2n1	33.3*	-0.7	.
COc1ccc(Cl)cc1-c1n[nH]c(=S)n1C1CCCCC1	11.7	-0.5	.
c1ccc(CN2CCN(c3ncnc4c3[nH]c3ccccc34)CC2)cc1	-10.6	6.2*	.
CCN1CCCC1Cn1cnc2c([nH]c3ccc(C)cc32)c1=O (configuration not stated)	13.4	0.7	.
Cc1cc(/C=C2\SC(=S)N(C)C2=O)c(C)n1-c1ccccc1O	-0.1	0.3	-2.9
COc1ccc(CCNC(=O)c2ccc([N+](=O)[O-])cc2Cl)cc1OC	-5.6	-8.2	-4.2
O=C(Nc1ccncc1)C1CCN(S(=O)(=O)c2cccc(C(F)(F)F)c2)CC1	-0.1	-0.1	27.3*
